Measured values taken from ChEMBL document CHEMBL3102810, “Alkylamino derivatives of pyrazinamide: synthesis and antimycobacterial evaluation” (Bioorg Med Chem Lett, 2014).
In brackets after ≈: the same amount, converted by molar mass. Activity calls are given as the source filed them. The calls are words filed in the database; no cut-off is given here.

Assays:
Pichia kudriavzevii = experiment: Antifungal activity against Candida krusei E28 after 72 to 120 hrs by microdilution broth method; assay type: functional, organism-based
Staphylococcus aureus = experiment: Antibacterial activity against Staphylococcus aureus CCM 4516/08 after 24 to 48 hrs by microdilution broth method; assay type: functional, organism-based
Summary of the method: (§1)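 Antibacterial screen with compound concentrations up to a highest level of 500 µM. Results expressed as MIC in µM.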

Nakaseomyces glabratus = experiment: Antifungal activity against Candida glabrata 20/I after 72 to 120 hrs by microdilution broth method; assay type: functional, organism-based
Candida tropicalis = experiment: Antifungal activity against Candida tropicalis 156 after 72 to 120 hrs by microdilution broth method; assay type: functional, organism-based
Lichtheimia corymbifera = experiment: Antifungal activity against Absidia corymbifera 272 after 72 to 120 hrs by microdilution broth method; assay type: functional, organism-based
Mycobacterium avium [1] = experiment: Antimycobacterial activity against pyrazinamide-resistant Mycobacterium avium CNCTC My 80/72 after 5 days by microplate alamar blue assay; assay type: functional; settings: CNCTC My 80/72, 120 h
Summary of the method: (§2)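 Microplate alamar blue assay run at pH 5.6, using conditions optimized for pyrazinamide. Strains came from the Czech National Collection of Type Cultures. MIC was read in µg/mL and converted to µM using molecular weight.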

[2] = system: Staphylococcus epidermidis; experiment: Antibacterial activity against methicillin-resistant Staphylococcus epidermidis H 5996/08 after 24 to 48 hrs by microdilution broth method; assay type: functional, organism-based
Klebsiella pneumoniae [3] = experiment: Antibacterial activity against Klebsiella pneumoniae D 11750/08 after 24 to 48 hrs by microdilution broth method; assay type: functional, organism-based; summary of the method: as §1
Mycobacterium avium [4] = experiment: Antimycobacterial activity against pyrazinamide-resistant Mycobacterium avium CNCTC My 152/73 after 5 days by microplate alamar blue assay; assay type: functional; settings: CNCTC My 152/73, 120 h; summary of the method: as §2
[5] = system: Trichophyton mentagrophytes; experiment: Antifungal activity against Trichophyton mentagrophytes after 72 to 120 hrs by microdilution broth method; assay type: functional, organism-based
[6] = system: Staphylococcus epidermidis; experiment: Antibacterial activity against Staphylococcus epidermidis H 6966/08 after 48 hrs by microdilution broth method; assay type: functional; summary of the method: as §1
[7] = system: Mycobacterium tuberculosis; experiment: Antimycobacterial activity against Mycobacterium tuberculosis H37Rv CNCTC My 331/88 after 5 days by microplate alamar blue assay; assay type: functional; settings: H37Rv CNCTC My 331/88, 120 h; summary of the method: as §2
[8] = system: Staphylococcus epidermidis; experiment: Antibacterial activity against Staphylococcus epidermidis H 6966/08 up to 500 uM after 24 to 48 hrs by microdilution broth method; assay type: functional, organism-based; summary of the method: as §1
[9] = system: Trichophyton mentagrophytes; experiment: Antifungal activity against Trichophyton mentagrophytes 445 after 72 to 120 hrs by microdilution broth method; assay type: functional, organism-based
Trichosporon asahii = experiment: Antifungal activity against Trichosporon asahii 1188 after 72 to 120 hrs by microdilution broth method; assay type: functional, organism-based
Enterococcus sp. = experiment: Antibacterial activity against Enterococcus sp. J 14365/08 after 24 to 48 hrs by microdilution broth method; assay type: functional, organism-based; summary of the method: as §1
[10] = Lipophilicity, log K of the compound by HPLC analysis; assay type: physicochemical
Klebsiella pneumoniae [11] = experiment: Antibacterial activity against ESBL positive Klebsiella pneumoniae J 14368/08 after 24 to 48 hrs by microdilution broth method; assay type: functional, organism-based; summary of the method: as §1
Mycobacterium kansasii = experiment: Antimycobacterial activity against pyrazinamide-resistant Mycobacterium kansasii CNCTC My 235/80 after 5 days by microplate alamar blue assay; assay type: functional; settings: CNCTC My 235/80, 120 h; summary of the method: as §2
Escherichia coli = experiment: Antibacterial activity against Escherichia coli CCM 4517 after 24 to 48 hrs by microdilution broth method; assay type: functional, organism-based; summary of the method: as §1
Pseudomonas aeruginosa = experiment: Antibacterial activity against Pseudomonas aeruginosa CCM 1961 after 24 to 48 hrs by microdilution broth method; assay type: functional, organism-based; summary of the method: as §1
Candida albicans = experiment: Antifungal activity against Candida albicans ATCC 44859 after 72 to 120 hrs by microdilution broth method; assay type: functional, organism-based
Aspergillus fumigatus = experiment: Antifungal activity against Aspergillus fumigatus 231 after 72 to 120 hrs by microdilution broth method; assay type: functional, organism-based

Row | SMILES | Activity (Pichia kudriavzevii) | Activity (Staphylococcus aureus) | Activity (Nakaseomyces glabratus) | Activity (Candida tropicalis) | Activity (Lichtheimia corymbifera) | MIC (Mycobacterium avium [1]) [µg/mL] | Activity [2] | Activity (Klebsiella pneumoniae [3]) | MIC (Mycobacterium avium [4]) [µg/mL] | Activity [5] | Activity [6] | MIC [7] | Activity [8] | Activity [9] | Activity (Trichosporon asahii) | Activity (Enterococcus sp.) | log K [10] | Activity (Klebsiella pneumoniae [11]) | MIC (Mycobacterium kansasii) [µg/mL] | Activity (Escherichia coli) | further results
1 | NC(=O)c1cnc(NCCc2ccccc2)cn1 | inactive | inactive | inactive | inactive | inactive | > 100 | inactive | inactive | > 100 | inactive | inactive | 206 µM | inactive | inactive | inactive | inactive | -0.0382 | inactive | 100 (≈ 413 µM) | inactive | Activity (Pseudomonas aeruginosa): inactive; Activity (Candida albicans): inactive; Activity (Aspergillus fumigatus): inactive
2 | CCCNc1cncc(C(N)=O)n1 | inactive | inactive | inactive | inactive | inactive | > 100 | inactive | inactive | > 100 | inactive | inactive | > 100 µg/mL | inactive | inactive | inactive | inactive | -0.4386 | inactive | > 100 | inactive | Activity (Pseudomonas aeruginosa): inactive; Activity (Candida albicans): inactive; Activity (Aspergillus fumigatus): inactive
3 | NC(=O)c1cncc(NCCc2ccccc2)n1 | inactive | inactive | inactive | inactive | inactive | > 100 | inactive | inactive | > 100 | inactive | inactive | > 100 µg/mL | inactive | inactive | inactive | inactive | -0.0986 | inactive | > 100 | inactive | Activity (Pseudomonas aeruginosa): inactive; Activity (Candida albicans): inactive; Activity (Aspergillus fumigatus): inactive
4 | CCCCNc1cncc(C(N)=O)n1 | inactive | inactive | inactive | inactive | inactive | > 100 | inactive | inactive | > 100 | inactive | inactive | 100 µg/mL | inactive | inactive | inactive | inactive | -0.2162 | inactive | > 100 | inactive | Activity (Pseudomonas aeruginosa): inactive; Activity (Candida albicans): inactive; Activity (Aspergillus fumigatus): inactive
5 | CCCCCNc1cncc(C(N)=O)n1 | inactive | inactive | inactive | inactive | inactive | > 100 | inactive | inactive | > 100 | inactive | inactive | 100 µg/mL | inactive | inactive | inactive | inactive | -0.0095 | inactive | > 100 | inactive | Activity (Pseudomonas aeruginosa): inactive; Activity (Candida albicans): inactive; Activity (Aspergillus fumigatus): inactive
